The text below walks through data of ChEMBL document CHEMBL1772934, “Applications of 2-arylhydrazononitriles in synthesis: preparation of new indole containing 1,2,3-triazole, pyrazole and pyrazolo[1,5-a]pyrimidine derivatives and evaluation of their antimicrobial activities” (2011).

What all share (type): functional
Common to all, as to details: read-out: DIZ

In one experiment the test system is Staphylococcus aureus. The experiment is described as follows: Antimicrobial activity against Staphylococcus aureus at 1 mg/ml after 24 hrs by agar well diffusion method. The essentials: (§1)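 A 0.1 mL aliquot of each bacterial strain was spread on nutrient agar. 4 mm wells were cut with a sterile cork borer and filled with compound in DMSO at a final concentration of 1 mg mL-1. Plates were incubated at 37 °C for 24 h. The inhibition zone diameter around each well was measured and averaged over triplicate measurements.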
(In general: In agar diffusion tests the substance spreads into inoculated agar from a disc or well.)

The subject of a further experiment is Bacillus subtilis. The experiment is described as follows: Antimicrobial activity against Bacillus subtilis at 1 mg/ml after 24 hrs by agar well diffusion method. In short, it runs like this: as §1
The next experiment concerns Escherichia coli. The experiment is described as follows: Antimicrobial activity against Escherichia coli at 1 mg/ml after 24 hrs by agar well diffusion method. In short, it runs like this: as §1
A further experiment relates to Candida albicans. Put plainly: Antimicrobial activity against Candida albicans at 1 mg/ml after 48 hrs by agar well diffusion method. The essentials: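 A 0.1 mL aliquot of the yeast was spread on potato dextrose agar. 4 mm cork-borer wells received compound in DMSO at a final concentration of 1 mg mL-1. Plates were incubated at 25 °C for 48 h. The inhibition zone diameter was read and averaged over triplicate measurements.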

Regarding `Cn1cc(C(=O)CC#N)c2ccccc21`, the zone of inhibition at 1000 µg/mL with Staphylococcus aureus amounted to 0 mm; in the experiment with Bacillus subtilis, 2 mm; in the experiment on Escherichia coli, 0 mm; with Candida albicans, 0 mm.

As to `Cc1[nH]c2ccccc2c1C(=O)c1nn(-c2ccccc2)nc1NC(=O)/C(C#N)=C/N(C)C`, the zone of inhibition at 1000 µg/mL in the experiment on Staphylococcus aureus stood at 0 mm; in the experiment with Bacillus subtilis it was 2.5 mm; in the experiment on Escherichia coli, 0 mm; with Candida albicans it was 0 mm.

In the case of `Cn1cc(C(=O)c2nn(-c3ccccc3)nc2NC(=O)c2cnn3c(-c4ccccc4)ccnc23)c2ccccc21`, the zone of inhibition at 1000 µg/mL with Staphylococcus aureus turned out to be 0 mm; in the experiment with Bacillus subtilis, 3.3 mm; with Escherichia coli it was 0 mm; with Candida albicans, 0 mm.

As to `Cc1[nH]c2ccccc2c1C(=O)CC#N`, the zone of inhibition at 1000 µg/mL in the experiment with Staphylococcus aureus was 0 mm; in the experiment with Bacillus subtilis it was 3.3 mm; in the experiment with Escherichia coli it was 0 mm; in the experiment on Candida albicans it was 0 mm.

As to `Cc1[nH]c2ccccc2c1C(=O)/C(C#N)=N/Nc1ccccc1`, the zone of inhibition at 1000 µg/mL in the experiment with Staphylococcus aureus was determined as 0 mm; in the experiment on Bacillus subtilis, 1.3 mm; in the experiment with Escherichia coli, 0 mm; in the experiment with Candida albicans, 0 mm.

With `Cn1cc(-c2c(C#N)c(=O)[nH]c3nn(-c4ccccc4)nc23)c2ccccc21`, the zone of inhibition at 1000 µg/mL in the experiment with Staphylococcus aureus is 0 mm; in the experiment with Bacillus subtilis it was 2 mm; in the experiment with Escherichia coli it was 0 mm; with Candida albicans it was 0 mm.

Take `Cn1cc(C(=O)c2nn(-c3ccccc3)nc2NC(=O)CC#N)c2ccccc21`: the zone of inhibition at 1000 µg/mL was 0 mm in the experiment on Staphylococcus aureus, 6 mm in the experiment on Bacillus subtilis, 0 mm in the experiment with Escherichia coli and 0 mm in the experiment with Candida albicans.

As for `CC1(C)S[C@@H]2[C@H](NC(=O)[C@H](N)c3ccccc3)C(=O)N2[C@H]1C(=O)O` [AMPICILLIN], the zone of inhibition at 1000 µg/mL in the experiment on Staphylococcus aureus came out at 5 mm; in the experiment on Bacillus subtilis, 1 mm; in the experiment with Escherichia coli, 22 mm.

In the case of `CN(C)/C=C(\C#N)C(=O)Nc1nn(-c2ccccc2)nc1C(=O)c1cn(C)c2ccccc12`, the zone of inhibition at 1000 µg/mL is 0 mm with Staphylococcus aureus, 3.3 mm in the experiment with Bacillus subtilis, 0 mm with Escherichia coli and 0 mm with Candida albicans.

In the case of `Cn1cc(C(=O)/C(C#N)=N/Nc2ccccc2)c2ccccc21`, the zone of inhibition at 1000 µg/mL in the experiment on Staphylococcus aureus amounted to 0 mm; with Bacillus subtilis, 2.7 mm; in the experiment on Escherichia coli it was 0 mm; in the experiment with Candida albicans, 0 mm.

Take `Cn1cc(C(=O)c2nn(-c3ccccc3)nc2N)c2ccccc21`: the zone of inhibition at 1000 µg/mL was 12.2 mm with Staphylococcus aureus, 6 mm in the experiment with Bacillus subtilis, 6.7 mm in the experiment with Escherichia coli and 10.7 mm in the experiment with Candida albicans.

As to `Cc1[nH]c2ccccc2c1-c1c(C#N)c(=O)[nH]c2nn(-c3ccccc3)nc12`, the zone of inhibition at 1000 µg/mL came out at 0 mm with Staphylococcus aureus, 6 mm with Bacillus subtilis, 4 mm with Escherichia coli and 0 mm in the experiment on Candida albicans.

Regarding `Cc1[nH]c2ccccc2c1C(=O)c1nn(-c2ccccc2)nc1NC(=O)c1cnn2c(-c3ccccc3)ccnc12`, the zone of inhibition at 1000 µg/mL was determined as 0 mm in the experiment on Staphylococcus aureus, 8 mm in the experiment with Bacillus subtilis, 5 mm in the experiment on Escherichia coli and 0 mm in the experiment with Candida albicans.

With `Cc1[nH]c2ccccc2c1C(=O)c1nn(-c2ccccc2)nc1N`, the zone of inhibition at 1000 µg/mL in the experiment on Staphylococcus aureus came to 12 mm; in the experiment on Bacillus subtilis it was 12 mm; in the experiment with Escherichia coli, 8.7 mm; in the experiment with Candida albicans, 8.7 mm.

In the case of `Cc1[nH]c2ccccc2c1C(=O)c1nn(-c2ccccc2)nc1NC(=O)/C(C#N)=C/C=C/c1ccccc1`, the figures for the zone of inhibition at 1000 µg/mL in the experiment with Bacillus subtilis, in the experiment with Escherichia coli and in the experiment with Candida albicans were 3 mm, 0 mm and 0 mm, respectively.

Regarding `Cc1[nH]c2ccccc2c1C(=O)c1nn(-c2ccccc2)nc1NC(=O)c1cn[nH]c1N`, the zone of inhibition at 1000 µg/mL in the experiment with Staphylococcus aureus turned out to be 0 mm; in the experiment on Bacillus subtilis it was 11.3 mm; with Escherichia coli, 0 mm; in the experiment on Candida albicans it was 0 mm.

As for `Cc1cccc(-c2ccnc3c(C(=O)Nc4nn(-c5ccccc5)nc4C(=O)c4cn(C)c5ccccc45)cnn23)n1`, the zone of inhibition at 1000 µg/mL in the experiment with Staphylococcus aureus is 0 mm; in the experiment on Bacillus subtilis, 2.7 mm; in the experiment with Escherichia coli, 0 mm; in the experiment on Candida albicans it was 0 mm.

As to `Cn1cc(C(=O)c2nn(-c3ccccc3)nc2NC(=O)c2cnn3c(-c4cccs4)ccnc23)c2ccccc21`, the zone of inhibition at 1000 µg/mL in the experiment on Staphylococcus aureus worked out at 0 mm; with Bacillus subtilis it was 4 mm; with Escherichia coli, 0 mm; in the experiment on Candida albicans, 5.7 mm.

Regarding `Cc1[nH]c2ccccc2c1C(=O)c1nn(-c2ccccc2)nc1NC(=O)CC#N`, the zone of inhibition at 1000 µg/mL in the experiment on Staphylococcus aureus stood at 0 mm; in the experiment on Bacillus subtilis, 9.3 mm; in the experiment on Escherichia coli, 6.2 mm; with Candida albicans, 0 mm.

`Cn1cc(C(=O)c2nn(-c3ccccc3)nc2NC(=O)c2cn[nH]c2N)c2ccccc21`: the zone of inhibition at 1000 µg/mL in the experiment with Staphylococcus aureus was 0 mm; with Bacillus subtilis, 2.7 mm; in the experiment on Escherichia coli, 0 mm; in the experiment with Candida albicans, 0 mm.

In the case of `Cn1cc(C(=O)c2nn(-c3ccccc3)nc2NC(=O)/C(C#N)=C/C=C/c2ccccc2)c2ccccc21`, the zone of inhibition at 1000 µg/mL in the experiment on Staphylococcus aureus was 0 mm; with Bacillus subtilis, 2.7 mm; with Escherichia coli it was 0 mm; in the experiment on Candida albicans it was 0 mm.
